The text below walks through data of ChEMBL document CHEMBL1143007, “Synthesis and evaluation of 4/5-hydroxy-2,3-diaryl(substituted)-cyclopent-2-en-1-ones as cis-restricted analogues of combretastatin A-4 as novel anticancer agents” (J Med Chem, 2007).

The IC50 is the concentration at which inhibition is half-maximal.

Structures are written as SMILES. In brackets after ≈: the same amount, converted by molar mass. Some results are limits rather than exact numbers.

Assay [1] concerns HT-29. The assay can be described thus: Cytotoxicity against human HT29 cells after 72 hrs by MTT assay. The format is cell-based. The settings on record: Homo sapiens, HT-29, 72 h; read-out: IC50. In a few lines: (§1)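 MTT assay. Cells seeded at 5000-10 000 per well and incubated at 37 °C in CO₂ with compound at 1-100 µg/mL in triplicate wells for 72 h, then MTT added. Absorbance read at 540 nm; % cytotoxicity = 100 × (1 − treated/control). IC50 obtained by nonlinear regression; NA means IC50 above 100 µg/mL.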

The test system of assay [2] is KB. As to the kind of experiment: Cytotoxicity against human KB cells after 72 hrs by MTT assay. Type of assay: cell-based. Summed up: as §1
A general note: Formazan colour is commonly taken as a measure of viable cells.

Assay [3] can be described thus: Cytotoxicity against human Hep2 cells after 72 hrs by MTT assay. Type of assay: cell-based, HEp-2. Summed up: as §1
Assay [4] is described as follows: Cytotoxicity against human ECV304 cells after 72 hrs by MTT assay. The format is cell-based, ECV-304. Summed up: as §1
The test system of assay [5] is DU-145. As to the kind of experiment: Cytotoxicity against human DU145 cells after 72 hrs by MTT assay. The format is cell-based. The settings on record: Homo sapiens, DU-145, 72 h; read-out: IC50. Summed up: as §1
A short description of assay [6]: Cytotoxicity against human PA1 cells after 72 hrs by MTT assay. Type of assay: cell-based, PA-1. Summed up: as §1
For assay [7], the system named is L132. The assay can be described thus: Cytotoxicity against human L132 cells after 72 hrs by MTT assay. Type of assay: cell-based. In a few lines: as §1
Assay [8] relates to MIA PaCa-2. As to the kind of experiment: Cytotoxicity against human MiaPaCa2 cells after 72 hrs by MTT assay. The format is cell-based. The settings on record: Homo sapiens, MIA PaCa-2, 72 h; read-out: IC50. In a few lines:
as §1

The test system of assay [9] is HEK293. As to the kind of experiment: Cytotoxicity against human HEK293 cells after 72 hrs by MTT assay. Type of assay: cell-based. The settings on record: Homo sapiens, HEK293, 72 h; read-out: IC50. Summed up:
as §1

Setting [10] is: Homo sapiens, KB, 72 h, read-out: IC50.
Setting [11] is: Homo sapiens, HEp-2, 72 h, read-out: IC50.
Where [12] appears, read: Homo sapiens, ECV-304, 72 h, read-out: IC50.
The mark [13] stands for this setting: Homo sapiens, PA-1, 72 h, read-out: IC50.
Where [14] appears, read: Homo sapiens, L132, 72 h, read-out: IC50.

As to `COc1ccc(C2=C(c3cc(OC)c(OC)c(OC)c3)/C(=N\O)CC2OC(C)=O)cc1` (stereo in doubt; 40), the IC50 was under 1 µg/mL in assay [1]; under 1 µg/mL in assay [2] (kb); under 1 µg/mL in assay [3] (hep-2); 60 µg/mL (≈ 140 µM) in [4] (ecv-304); 21 µg/mL (≈ 49.1 µM) in assay [5]; under 1 µg/mL in assay [6] (pa-1). Further, the IC50 was under 1 µg/mL in assay [7] (l132), under 1 µg/mL in assay [8] and 22 µg/mL (≈ 51.5 µM) in assay [9].

In the case of `C=CCOc1cc(C2=C(c3cc(OC)c(OC)c(OC)c3)C(=O)C(O)C2)ccc1OC` (stereo not given), the IC50 in assay [1], in assay [2] (setting [10]), in [3] (setting [11]), in assay [4] (setting [12]), in assay [5] and in assay [6] (setting [13]) was over 100 µg/mL each time. In addition, the IC50 in [7] (setting [14]), in assay [8] and in [9] was over 100 µg/mL each time.

For `COc1ccc(C2=C(c3cc(OC)c(OC)c(OC)c3)C(=O)CC2O[Si](C)(C)C(C)(C)C)cc1` (stereo not given), the IC50 in assay [1], in assay [2] (setting [10]), in assay [3] (setting [11]), in assay [4] (setting [12]), in assay [5] and in assay [6] (setting [13]) was over 100 µg/mL throughout. Also, the IC50 in [7] (setting [14]), in [8] and in assay [9] was over 100 µg/mL in each case.

As for `COc1ccc(C2=C(c3cc(OC)c(OC)c(OC)c3)/C(=N\O)C(OC(C)=O)C2)cc1Cl` (stereo not given), the IC50 in assay [1] is under 1 µg/mL; in assay [2] (setting [10]), 50 µg/mL (≈ 108 µM); in [3] (setting [11]) it was under 1 µg/mL; in assay [4] (setting [12]), 8 µg/mL (≈ 17.3 µM); in assay [5], 17 µg/mL (≈ 36.8 µM); in [6] (setting [13]), 37.5 µg/mL (≈ 81.2 µM). For the same molecule, the IC50 in [7] (setting [14]) is under 1 µg/mL; in [8], 10 µg/mL (≈ 21.6 µM); in [9] it was 32 µg/mL (≈ 69.3 µM).

As for `COc1ccc(OC)c(C2=C(c3cc(OC)c(OC)c(OC)c3)C(=O)CC2O[Si](C)(C)C(C)(C)C)c1` (stereo not given), the IC50 in [1] was found to be 5 µg/mL (≈ 9.71 µM); in assay [2] (setting [10]), 10 µg/mL (≈ 19.4 µM); in assay [3] (setting [11]) it was 19 µg/mL (≈ 36.9 µM); in assay [4] (setting [12]), 6.5 µg/mL (≈ 12.6 µM); in assay [5], 100 µg/mL (≈ 194 µM); in [6] (setting [13]), 17 µg/mL (≈ 33 µM). Further, the IC50 in assay [7] (setting [14]) was 100 µg/mL (≈ 194 µM); in assay [8], over 100 µg/mL; in assay [9] it was 9.5 µg/mL (≈ 18.5 µM).

As for `COc1ccc(C2=C(c3cc(OC)c(OC)c(OC)c3)C(=O)C(O)C2)cc1Cl` (stereo not given), the IC50 is under 1 µg/mL in [1]; 2.5 µg/mL (≈ 6.18 µM) in assay [2] (setting [10]); under 1 µg/mL in assay [3] (setting [11]); 20 µg/mL (≈ 49.4 µM) in [4] (setting [12]); 40 µg/mL (≈ 98.8 µM) in [5]; over 100 µg/mL in [6] (setting [13]). The IC50 in [7] (setting [14]) is under 1 µg/mL; in [8], over 100 µg/mL; in [9] it was over 100 µg/mL.

For `COc1ccc(C2=C(c3cc(OC)c(OC)c(OC)c3)/C(=N\O)C(O)C2)cc1Cl` (stereo not given), the 50% inhibitory concentration (IC50) in assay [1] was under 1 µg/mL; in assay [2] (setting [10]), 9.8 µg/mL (≈ 23.3 µM); in [3] (setting [11]), under 1 µg/mL; in [4] (setting [12]), 18.5 µg/mL (≈ 44.1 µM); in [5], 16 µg/mL (≈ 38.1 µM); in [6] (setting [13]), over 100 µg/mL. The IC50 in assay [7] (setting [14]) is under 1 µg/mL; in assay [8] it was 33 µg/mL (≈ 78.6 µM); in [9], 50 µg/mL (≈ 119 µM).

On to `COCOc1cc(C2=C(c3cc(OC)c(OC)c(OC)c3)C(=O)CC2O[Si](C)(C)C(C)(C)C)ccc1OC` (stereo not given), for which the IC50 in assay [1] was 43 µg/mL (≈ 78.9 µM); in assay [2] (setting [10]), 33 µg/mL (≈ 60.6 µM); in assay [3] (setting [11]) it was 12 µg/mL (≈ 22 µM); in [4] (setting [12]), 40 µg/mL (≈ 73.4 µM); in assay [5] it was 34 µg/mL (≈ 62.4 µM); in [6] (setting [13]), 13.5 µg/mL (≈ 24.8 µM). Moreover, the figures for the IC50 in assay [7] (setting [14]), in assay [8] and in assay [9] were 32 µg/mL (≈ 58.7 µM), 50 µg/mL (≈ 91.8 µM) and over 100 µg/mL, respectively.

Consider `COc1ccc(C2=C(c3cc(OC)c(OC)c(OC)c3)C(=O)C(OC(C)=O)C2)cc1Cl` (stereo not given), for which the IC50 is under 1 µg/mL in assay [1]; 64 µg/mL (≈ 143 µM) in [2] (setting [10]); under 1 µg/mL in assay [3] (setting [11]); 3.5 µg/mL (≈ 7.83 µM) in assay [4] (setting [12]); 64 µg/mL (≈ 143 µM) in assay [5]; over 100 µg/mL in [6] (setting [13]). Moreover, the IC50 in [7] (setting [14]) is under 1 µg/mL; in [8], 24 µg/mL (≈ 53.7 µM); in assay [9], 60 µg/mL (≈ 134 µM).

In the case of `COc1ccc(C2=C(c3cc(OC)c(OC)c(OC)c3)C(=O)CC2O[Si](C)(C)C(C)(C)C)cc1O` (stereo not given), the IC50 was determined as 38 µg/mL (≈ 75.9 µM) in assay [1]; 6.5 µg/mL (≈ 13 µM) in [2] (setting [10]); 14.5 µg/mL (≈ 29 µM) in assay [3] (setting [11]); 30 µg/mL (≈ 59.9 µM) in assay [4] (setting [12]); 75 µg/mL (≈ 150 µM) in assay [5]; 14 µg/mL (≈ 28 µM) in assay [6] (setting [13]). For the same molecule, the IC50 in [7] (setting [14]) is under 1 µg/mL; in assay [8], 55 µg/mL (≈ 110 µM); in [9], 42 µg/mL (≈ 83.9 µM).
